Data set [1] concerns Mus musculus. As to the kind of experiment: Antinociceptive activity in C57BL/6J mouse at 60 mg/kg, po after 140 mins by warm water tail withdrawal assay. The format is functional, organism-based. The arrangement: dose 60 mg/kg. The gist of the method: (§1)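 Adult male C57BL/6J mice (20-25 g); baseline tail-withdrawal latency in 55 °C water measured, then oral dosing in 1:1:8 ethanol/Tween 80/0.9% saline vehicle. Latency re-measured repeatedly over time, 15 s cut-off. %antinociception = 100×(test−control)/(15−control). ED50 with 95% CI; 7-24 mice/group; repeated-measures ANOVA at 10 min intervals for hour 1 and hour 2.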

In data set [2] the test system is Mus musculus. As to the kind of experiment: Antagonist activity at kappa opioid receptor in po dosed C57BL/6J mouse assessed as inhibition of ip dosed U50,488-induced antinociception effect incubated for 3 hrs prior to testing by warm water tail withdrawal assay.
For data set [3], the system named is Mus musculus. As to the kind of experiment: Prevention of cocaine-induced reinstatement of extinguished cocaine seeking behavior in C57BL/6J mouse at 30 to 60 mg/kg, po qd for 2 days followed by additional cycle of cocaine place conditioning at 30 mins post last dose measured on day 3. It is filed as functional, organism-based. The method, boiled down:
(§2)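 Counterbalanced CPP: four days of saline (30 min confinement), then cocaine 10 mg/kg sc 4 h later in the opposite compartment. Extinction followed over 3 weeks of twice-weekly tests. Oral 1:1:8 vehicle or 30/60 mg/kg given days 28-29, then either forced swim 3 h later or cocaine conditioning 30 min after day-29 dose. Place preference tested day 30 over 30 min; 12-16 mice/group; ANOVA/Tukey HSD.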

For data set [4], the system named is Mus musculus. As to the kind of experiment: Antinociceptive activity in C57BL/6J mouse at 0.3 mg/kg, po after 60 mins by warm water tail withdrawal assay. The format is functional, organism-based. Also noted: dose 0.3 mg/kg. The gist of the method: as §1
In data set [5] the test system is Mus musculus. Description: Antinociceptive activity in C57BL/6J mouse at 1 to 30 mg/kg, po after 120 mins by warm water tail withdrawal assay. It is filed as functional, organism-based. The gist of the method: as §1
In data set [6] the test system is Mus musculus. Description: Prevention of stress-induced reinstatement of extinguished cocaine seeking behavior in C57BL/6J mouse at 60 mg/kg, po qd for 2 days measured 3 hrs post last dose by forced swim test. The format is functional, organism-based. The arrangement: dose 60 mg/kg. The method, boiled down:
as §2

Data set [7] concerns Mus musculus. Description: Antinociceptive activity in po dosed C57BL/6J mouse after 40 mins by warm water tail withdrawal assay. It is filed as functional. The gist of the method:
as §1

Data set [8] relates to Mus musculus. As to the kind of experiment: Neurotoxicity in C57BL/6J mouse assessed as sedative effect at 10 to 60 mg/kg, po after 60 mins by rotarod test. The format is toxicity, organism-based. Also noted: dose 10-60 mg/kg, route oral. Conditions: in vivo, 1 h. The method, boiled down: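 Seven habituation trials, with the last used as baseline. Male C57BL/6J mice then received oral vehicle (1:1:8) or 10 or 60 mg/kg; the U50,488 comparator was given 10 mg/kg ip. Accelerating rotorod (0-20 rpm, 180 s maximum) over 60 min. Latency to fall expressed as % change from baseline; 7-8 mice/group; two-way ANOVA.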
(In general: Falling from the rotarod earlier than controls is read as motor impairment.)

In data set [9] the test system is Mus musculus. As to the kind of experiment: Antinociceptive activity in C57BL/6J mouse at 1 to 60 mg/kg, po after 60 mins by warm water tail withdrawal assay. The format is functional, organism-based. The gist of the method: as §1
Data set [10] deals with Mus musculus. As to the kind of experiment: Prevention of stress-induced reinstatement of extinguished cocaine cocaine seeking behavior in C57BL/6J mouse at 30 mg/kg, po qd for 2 days measured 3 hrs post last dose by forced swim test. It is filed as functional, organism-based. Also noted: dose 30 mg/kg. The gist of the method: as §2
In data set [11] the test system is Mus musculus. As to the kind of experiment: Antagonist activity at kappa opioid receptor in po dosed C57BL/6J mouse assessed as inhibition of icv dosed U50,488-induced antinociception effect incubated for 3 hrs prior to testing by warm water tail withdrawal assay. It is filed as functional, organism-based. The gist of the method:
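Male C57BL/6J mice (20-25 g) given test agent orally in 1:1:8 ethanol/Tween 80/saline; 3 h later U50,488 given ip (10 mg/kg, in saline) or icv (30 nmol), with tail-withdrawal testing in 55 °C water 40 or 20 min afterwards, respectively. 15 s cut-off; % antinociception calculated from baseline latency. 8 mice/group; one-way ANOVA with Tukey HSD.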

The source made the active and inactive calls. Where a SMILES comes first, the peptide text is derived from it. [ ]: non-standard residue; d: D form.

As to `O=C1N[C@@H](Cc2ccccc2)C(=O)N2CCC[C@@H]2C(=O)N[C@@H](Cc2ccccc2)C(=O)N[C@H]1Cc1c[nH]c2ccccc12` (cyclo(FWF[dP])), the outcome in the data set on Mus musculus [1], with Mus musculus [3], with Mus musculus [6] and in the data set on Mus musculus [9] was Active. The inhibition entry in the data set on Mus musculus [2] and in the data set on Mus musculus [11] was “Dose-dependent effect” in each case. The result in the data set with Mus musculus [4], in the data set with Mus musculus [5] and in the data set on Mus musculus [10] was inactive. Besides, the median effective dose (ED50) with Mus musculus [7] worked out at 3.49 mg/kg. The Activity result in the data set on Mus musculus [8] was “Non-toxic”.

Usually ED50 stands for the midpoint of the dose-response relation. Read a low ED50 as greater potency.
